Data set [1] concerns BSC-1. Kind of data set: Inhibition of Herpes simplex virus 1 HF DNA polymerase-mediated DNA synthesis in African green monkey BSC1 cell nucleus at 400 ug/ml after 60 mins by [3H]-TTP incorporation assay relative to control. The class given is cell-based. Conditions: Human alphaherpesvirus 1. The gist of the method: (§1)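 Nuclei were taken from BSC-1 cells 20 h after HSV-1 infection by Dounce homogenization and low-speed spin. They were washed and incubated with drug for 60 min at 37 °C: 8 × 10⁶ nuclei, 80 mM K phosphate pH 7.4, 250 mM sucrose, 6 mM MgCl₂, 0.4 mM CaCl₂, 0.04 mM dATP/dGTP/dCTP, [³H]TTP, 1 mM ATP, PEP/pyruvate kinase, 5 mM EGTA. Read-out was TCA-precipitable radioactivity.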

Data set [2] relates to BSC-1. Put plainly: Inhibition of Herpes simplex virus 1 HF DNA polymerase-mediated DNA synthesis in African green monkey BSC1 cell nucleus at 200 ug/ml after 60 mins by [3H]-TTP incorporation assay relative to control. Conditions: Human alphaherpesvirus 1. The class given is cell-based. The gist of the method:
as §1

In data set [3] the test system is Human alphaherpesvirus 1. Put plainly: Antiviral activity against Herpes simplex virus 1 HF infected in African green monkey BSC1 cells assessed as inhibition of viral progeny production at 200 ug/ml after 20 to 24 hrs by plaque reduction assay relative to control. Type of data set: functional. Conditions: Human alphaherpesvirus 1, HF, BSC-1. The essentials: (§2)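 BSC-1 monkey kidney monolayers in DMEM with 10% fetal bovine serum, infected with HSV-1 strain HF at 10 pfu/cell. Drug, in 10% Me2SO in water, added at infection at the highest noncytotoxic concentration. Cultures held 20–24 h at 37 °C, then sonicated. Progeny titred by plaque assay on BSC-1 (3 h adsorption, agar overlay, 72 h, gentian violet). Inhibition is plaque count with drug versus without.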

Data set [4] in a line: Cytotoxicity against African green monkey BSC1 cells after 24 to 72 hrs by light microscopic analysis. Type of data set: cell-based, BSC-1. Conditions: chlorocebus aethiops. The gist of the method:
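BSC-1 monkey kidney cells incubated with drug at 37 °C, dissolved in 10% Me₂SO in water. Cell destruction was scored by light microscopy at 24, 48 and 72 h. Toxicity was defined as cell death within 2 days. The maximal nontoxic concentration is the nontoxic level whose twofold increase causes toxicity.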

Data set [5] relates to BSC-1. Kind of data set: Inhibition of Herpes simplex virus 1 HF DNA polymerase-mediated DNA synthesis in African green monkey BSC1 cell nucleus after 60 mins by [3H]-TTP incorporation assay relative to control. The class given is cell-based. Conditions: Human alphaherpesvirus 1. The gist of the method: as §1
The subject of data set [6] is BSC-1. Kind of data set: Inhibition of Herpes simplex virus 1 HF DNA polymerase-mediated DNA synthesis in African green monkey BSC1 cell nucleus at 25 to 300 ug/ml after 60 mins by [3H]-TTP incorporation assay relative to control. Conditions: Human alphaherpesvirus 1. The class given is cell-based. The gist of the method: as §1
Data set [7] deals with BSC-1. Kind of data set: Inhibition of Herpes simplex virus 1 HF DNA polymerase-mediated DNA synthesis isolated from virus-infected African green monkey BSC1 cells at 25 to 400 ug/ml by [3H]-TTP incorporation assay. The class given is cell-free. Conditions: Human alphaherpesvirus 1. The gist of the method: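 HSV DNA polymerase came from nuclear extracts of BSC-1 cells 12 h post-infection, via 70% ammonium sulfate precipitation and sucrose gradients. Assay: 250 mM KCl, 2 mM MgCl₂, 0.05 mM dGTP/dATP/dCTP, 0.01 mM TTP plus [³H]TTP, 500 µg/mL activated calf thymus DNA, 10 mM Tris-HCl pH 8.1, 0.5 µg/mL BSA. Inhibition relative to drug-free reactions.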

For data set [8], the system named is Human alphaherpesvirus 1. Kind of data set: Antiviral activity against Herpes simplex virus 1 HF infected in African green monkey BSC1 cells assessed as inhibition of viral progeny production at 25 ug/ml after 20 to 24 hrs by plaque reduction assay relative to control. The class given is functional. Conditions: Human alphaherpesvirus 1, HF, BSC-1. The gist of the method:
as §2
A general note: In a plaque reduction assay, fewer plaques than in the control indicate reduced infectivity or spread.

Data set [9] relates to Human alphaherpesvirus 1. Kind of data set: Antiviral activity against Herpes simplex virus 1 HF infected in African green monkey BSC1 cells assessed as inhibition of viral progeny production at 50 ug/ml after 20 to 24 hrs by plaque reduction assay relative to control. Conditions: Human alphaherpesvirus 1, HF, BSC-1. Type of data set: functional. The gist of the method: as §2

This note sets out measurements from ChEMBL document CHEMBL3244017, “Structure--activity relationships of pyrrole amidine antiviral antibiotics. 1. Modifications of the alkylamidine side chain” (J Med Chem, 1979).

The source made the active and inactive calls.

Usually inhibition stands for the change of the read-out against control, counted positive when it falls.

Regarding `Cn1cc(NC(=O)c2cc(NC(=O)c3cc(NC=O)cn3C)cn2C)cc1C(=O)NCC(=N)N`, the inhibition entry in the data set on BSC-1 [1] was “Active”. In addition, the inhibition in the data set on BSC-1 [2] is 65%. Further, in the data set with Human alphaherpesvirus 1 [3], the inhibition at 200 µg/mL was found to be 61%. Moreover, the MNTC in data set [4] was over 200 µg/mL.

Regarding `CC(CC(=N)N)NC(=O)c1cc(NC(=O)c2cc(NC(=O)c3cc([N+](=O)[O-])cn3C)cn2C)cn1C` (stereo not drawn), in the data set on BSC-1 [5], the “inhibition of viral DNA synthesis (active/not active)” value (from here on “inhibition … (active/not active)”) was “Active”. Also, the inhibition at 200 µg/mL in the data set with Human alphaherpesvirus 1 [3] is 93.7%. In [4], this compound showed an MNTC of over 200 µg/mL.

Regarding `Cn1cc(NC(=O)c2cc(NC(=O)c3cc(NC=O)cn3C)cn2C)cc1C(=O)NCCC#N`, the inhibition entry in the data set on BSC-1 [1] is “Active”. This compound also returned an inhibition in the data set on BSC-1 [2] of 65%. Also, the inhibition at 200 µg/mL in the data set on Human alphaherpesvirus 1 [3] was 65.5%. In data set [4], this compound showed an MNTC of over 200 µg/mL.

As to `Cn1cc(NC(=O)c2cc(NC(=O)c3cc([N+](=O)[O-])cn3C)cn2C)cc1C(=O)Nc1ccc(C(=N)N)cc1`, the “inhibition … (active/not active)” value with BSC-1 [5] was “inactive”. In the data set with Human alphaherpesvirus 1 [3], the inhibition at 200 µg/mL came out at 94.8%. The same compound registered an MNTC in [4] of over 200 µg/mL.

With `CC(CC#N)NC(=O)c1cc(NC(=O)c2cc(NC(=O)c3cc(NC=O)cn3C)cn2C)cn1C` (stereo not drawn), the inhibition entry in the data set with BSC-1 [1] and with BSC-1 [6] was “Active” each time. Further, in the data set on BSC-1 [2], the inhibition was under 42%. In addition, the inhibition at 200 µg/mL in the data set with Human alphaherpesvirus 1 [3] turned out to be 84.6%. Further, the MNTC in [4] is over 200 µg/mL.

Turning to `Cn1cc(NC=O)cc1C(=O)Nc1cc(C(=O)Nc2cc(C(=O)Nc3ccccc3C(=N)N)n(C)c2)n(C)c1`, the inhibition entry in the data set on BSC-1 [1] is “Active”. Also, the inhibition in the data set on BSC-1 [2] was 65%. For the same compound, the inhibition at 200 µg/mL in the data set on Human alphaherpesvirus 1 [3] amounted to 96.7%. Moreover, the MNTC in data set [4] was over 200 µg/mL.

`Cn1cc(NC=O)cc1C(=O)Nc1cc(C(=O)Nc2cc(C(=O)Nc3cccc(C(=N)N)c3)n(C)c2)n(C)c1`: the inhibition entry in the data set with BSC-1 [1] and in the data set on BSC-1 [7] was “Active” in each case. The compound further showed an inhibition with BSC-1 [2] of 65%. Moreover, in the data set with Human alphaherpesvirus 1 [3], the inhibition at 200 µg/mL was 97.1%. For the same compound, in data set [4], the MNTC was over 200 µg/mL.

On to `Cn1cc(NC(=O)c2cc([N+](=O)[O-])cn2C)cc1C(=O)Nc1cc(C(=O)Nc2ccccc2C(=N)N)n(C)c1`, for which, in the data set with BSC-1 [5], the “inhibition … (active/not active)” value was “inactive”. Further, the inhibition at 200 µg/mL in the data set on Human alphaherpesvirus 1 [3] stood at 96.9%. In data set [4], this compound registered an MNTC of over 200 µg/mL.

With `Cn1cc(NC=O)cc1C(=O)Nc1cc(C(=O)Nc2cc(C(=O)Nc3ccc(C(=N)N)cc3)n(C)c2)n(C)c1`, in the data set on BSC-1 [1], the inhibition entry was “Active”. Moreover, the inhibition in the data set on BSC-1 [2] was under 42%. Besides, the inhibition at 200 µg/mL in the data set with Human alphaherpesvirus 1 [3] was found to be 76.4%. In data set [4], the MNTC was over 200 µg/mL.

For `Cn1cc(NC(=O)c2cc(NC(=O)c3cc([N+](=O)[O-])cn3C)cn2C)cc1C(=O)NCCC(=N)N`, in the data set with BSC-1 [5], the “inhibition … (active/not active)” value is “Active”. Besides, the inhibition at 200 µg/mL in the data set with Human alphaherpesvirus 1 [3] was 86.5%. In data set [4], this compound gave an MNTC of over 200 µg/mL.

As for `CC(CC(=N)N)NC(=O)c1cc(NC(=O)c2cc(NC(=O)c3cc(NC=O)cn3C)cn2C)cn1C` (stereo not drawn), the inhibition result in the data set on BSC-1 [1] was “Active”. This compound came in with an inhibition in the data set on BSC-1 [2] of 86%. Besides, the inhibition at 200 µg/mL with Human alphaherpesvirus 1 [3] is 48%. In addition, in data set [4], the MNTC was over 200 µg/mL.

As to `Cn1cc(NC(=O)c2cc(NC(=O)c3cc(NC=O)cn3C)cn2C)cc1C(=O)NCCC(=N)N`, the inhibition at 25 µg/mL with Human alphaherpesvirus 1 [8] turned out to be 99.7%. Further, the inhibition entry in the data set with BSC-1 [1] and with BSC-1 [7] was “Active” each time. The compound also gave an inhibition in the data set on BSC-1 [2] of 95%. The same compound came in with an MNTC in data set [4] of 25 µg/mL.

As to `Cn1cc(NC(=O)c2cc(NC(=O)c3cc([N+](=O)[O-])cn3C)cn2C)cc1C(=O)NCC(=N)N`, in the data set on BSC-1 [5], the “inhibition … (active/not active)” value was “inactive”. Also, the inhibition at 50 µg/mL in the data set with Human alphaherpesvirus 1 [9] stood at 98.1%. Further, the MNTC in data set [4] amounted to 50 µg/mL.

As for `Cn1cc(NC(=O)c2cc(NC(=O)c3cc([N+](=O)[O-])cn3C)cn2C)cc1C(=O)Nc1cccc(C(=N)N)c1`, the “inhibition … (active/not active)” value with BSC-1 [5] is “inactive”. Further, in the data set on Human alphaherpesvirus 1 [3], the inhibition at 200 µg/mL was 97.2%. In addition, the MNTC in data set [4] was over 200 µg/mL.
